Experiments:
Homo sapiens [1] = organism: Homo sapiens; assay: Selectivity for human NET over human SERT
Procedure, shortened: (§1)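 Competition binding in stably transfected cells expressing human transporters: NET vs [3H]nisoxetine and SERT vs [3H]citalopram in HEK-293 cells; DAT vs [125I]RTI-55 in canine kidney cells. Ki as geometric mean of at least three experiments in triplicate; selectivity as ratio of SERT or DAT Ki to NET Ki.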

Homo sapiens [2] = organism: Homo sapiens; assay: Selectivity for human NET over human DAT; procedure, shortened: as §1
[3] = target: Sodium-dependent noradrenaline transporter (Homo sapiens, UniProt P23975); assay: Displacement of [3H]nisoxetine from human NET receptor expressed in HEK293 cells; format: cell-based
Sequence of Sodium-dependent noradrenaline transporter (P23975 whole entry): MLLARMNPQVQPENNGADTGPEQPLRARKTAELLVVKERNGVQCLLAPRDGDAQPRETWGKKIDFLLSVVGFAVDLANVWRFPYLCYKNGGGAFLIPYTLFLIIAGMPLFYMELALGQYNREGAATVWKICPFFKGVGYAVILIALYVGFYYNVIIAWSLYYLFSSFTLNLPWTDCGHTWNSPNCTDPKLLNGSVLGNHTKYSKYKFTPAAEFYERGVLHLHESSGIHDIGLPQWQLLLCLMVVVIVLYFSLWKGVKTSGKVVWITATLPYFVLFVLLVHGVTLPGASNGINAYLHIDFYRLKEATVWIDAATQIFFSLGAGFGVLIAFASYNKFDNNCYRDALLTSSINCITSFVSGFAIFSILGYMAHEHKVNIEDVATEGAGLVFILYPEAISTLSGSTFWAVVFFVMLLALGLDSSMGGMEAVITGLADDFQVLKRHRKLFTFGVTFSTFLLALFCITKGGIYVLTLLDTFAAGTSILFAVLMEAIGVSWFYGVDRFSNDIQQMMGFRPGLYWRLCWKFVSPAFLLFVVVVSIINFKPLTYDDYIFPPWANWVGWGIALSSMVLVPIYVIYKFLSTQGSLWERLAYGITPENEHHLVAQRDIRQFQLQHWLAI

[4] = target: Sodium-dependent serotonin transporter (Homo sapiens, UniProt P31645); assay: Displacement of [3H]citalopram from human SERT receptor expressed in HEK293 cells; format: cell-based
Sequence of Sodium-dependent serotonin transporter (P31645 whole entry): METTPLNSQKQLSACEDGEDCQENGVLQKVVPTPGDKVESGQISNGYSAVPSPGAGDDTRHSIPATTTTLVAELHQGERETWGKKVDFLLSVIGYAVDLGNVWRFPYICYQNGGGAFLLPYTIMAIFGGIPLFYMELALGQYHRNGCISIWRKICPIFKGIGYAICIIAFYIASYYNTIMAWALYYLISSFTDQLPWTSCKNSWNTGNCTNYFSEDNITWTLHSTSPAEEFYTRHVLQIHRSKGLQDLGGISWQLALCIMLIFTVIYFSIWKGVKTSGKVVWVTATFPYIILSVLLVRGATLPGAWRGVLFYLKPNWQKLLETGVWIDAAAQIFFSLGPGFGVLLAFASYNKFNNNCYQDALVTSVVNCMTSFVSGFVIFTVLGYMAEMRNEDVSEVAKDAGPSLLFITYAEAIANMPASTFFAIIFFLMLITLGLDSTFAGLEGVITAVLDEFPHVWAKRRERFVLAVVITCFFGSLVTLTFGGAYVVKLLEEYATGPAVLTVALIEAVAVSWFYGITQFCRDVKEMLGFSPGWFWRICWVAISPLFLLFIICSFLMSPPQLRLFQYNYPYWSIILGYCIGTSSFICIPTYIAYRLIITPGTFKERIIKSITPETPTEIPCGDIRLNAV
Procedure, shortened: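 Competition binding against [³H]citalopram in HEK-293 cells stably transfected with human SERT. Ki in nM, geometric mean ± SD of at least three separate experiments, each run in triplicate.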

[5] = target: Sodium-dependent dopamine transporter (Homo sapiens, UniProt Q01959); assay: Displacement of [125I]RTI-55 from human DAT receptor expressed in canine kidney cells; format: cell-based
Sequence of Sodium-dependent dopamine transporter (Q01959 whole entry): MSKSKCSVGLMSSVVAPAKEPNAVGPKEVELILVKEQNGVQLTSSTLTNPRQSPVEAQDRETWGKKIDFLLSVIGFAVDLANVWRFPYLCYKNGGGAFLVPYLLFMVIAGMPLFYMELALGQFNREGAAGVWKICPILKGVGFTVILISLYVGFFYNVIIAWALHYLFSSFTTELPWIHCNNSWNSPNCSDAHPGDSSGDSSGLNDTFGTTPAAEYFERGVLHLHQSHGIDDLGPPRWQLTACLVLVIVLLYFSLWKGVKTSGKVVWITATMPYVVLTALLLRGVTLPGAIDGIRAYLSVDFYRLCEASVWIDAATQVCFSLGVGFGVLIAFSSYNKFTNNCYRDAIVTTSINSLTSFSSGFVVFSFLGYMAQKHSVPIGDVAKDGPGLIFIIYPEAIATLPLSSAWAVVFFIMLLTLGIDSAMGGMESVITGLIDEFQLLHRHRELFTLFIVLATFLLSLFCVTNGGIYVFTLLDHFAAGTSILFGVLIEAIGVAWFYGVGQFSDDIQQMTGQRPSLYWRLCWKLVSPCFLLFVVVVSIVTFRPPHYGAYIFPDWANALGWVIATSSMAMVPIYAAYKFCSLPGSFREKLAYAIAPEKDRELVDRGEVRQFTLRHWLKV
Procedure, shortened: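 Competition binding against [¹²⁵I]RTI-55 in canine kidney cells stably transfected with human DAT. Ki in nM, geometric mean ± SD of at least three separate experiments, each run in triplicate.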

[6] = Lipophilicity, log P at pH 7.4; format: physicochemical; settings: buffer
Procedure, shortened: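 Radiotracer (~5–10 μCi) in 2 mL 1-octanol plus 2 mL 0.02 M sodium phosphate buffer, pH 7.4. Vortexed 10 min at room temperature, centrifuged 5 min. 0.5 mL of each layer gamma-counted and decay corrected. log P = log(octanol counts/buffer counts), done three times and averaged.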

[7] = Ratio of drug uptake in pons to caudate of anesthetized rhesus monkey at 15 to 20 mCi after 85 mins postinjection by microPET; format: ADME, organism-based, Macaca mulatta; settings: in vivo
Procedure, shortened: (§2)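 Anesthetized adult male rhesus monkeys scanned on a microPET P4 after 15–20 mCi of the 11C radioligand; emission collected continuously for 125 min, binned, time-activity curves from manually drawn anatomical ROIs; regional uptake divided by caudate uptake (caudate as NET-poor reference) at 85 min postinjection, at baseline.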

[8] = Ratio of drug uptake in cerebellum to caudate of anesthetized rhesus monkey at 15 to 20 mCi after 85 mins postinjection by microPET; format: ADME, organism-based, Macaca mulatta; settings: in vivo
Procedure, shortened: (§3)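 Anesthetized adult male rhesus monkeys given 15–20 mCi of the ¹¹C tracer, alone or after desipramine (0.125 or 0.25 mg/kg) 40 min beforehand. MicroPET emission collected continuously for 125 min and binned. ROIs drawn manually on anatomical landmarks to give time-activity curves. Region-to-caudate uptake ratio taken at 85 min postinjection.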

[9] = Ratio of drug uptake in pons to caudate of awaken rhesus monkey at 15 to 20 mCi after by PET method; format: ADME, Macaca mulatta; settings: in vivo
Procedure, shortened: (§4)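 Awake rhesus monkeys imaged on a high-resolution research tomograph (HRRT) for 120 min after radioligand injection; images coregistered with composite MRI to define regions; time-activity curves generated and highest ratio of regional uptake to caudate uptake taken.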

[10] = Ratio of drug uptake in pons to caudate of anesthetized rhesus monkey at 15 to 20 mCi pretreated with 0.125 mg/kg desipramine by microPET; format: ADME, organism-based, Macaca mulatta; parameters: dose 0.125 mg/kg; settings: in vivo
Procedure, shortened: (§5)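 Anesthetized adult male rhesus monkeys imaged on a microPET P4 system after injection of 15–20 mCi of the 11C-labeled radioligand. Desipramine was given 40 min before radiotracer injection. Emission data were collected continuously for 125 min and binned. ROIs were drawn manually on anatomical landmarks in the reconstructed images. The ratio of region-of-interest to caudate uptake was taken from time-activity curves at 85 min postinjection.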

[11] = Ratio of drug uptake in midbrain to caudate of awaken rhesus monkey at 15 to 20 mCi after by PET method; format: ADME, Macaca mulatta; settings: in vivo; procedure, shortened: as §4
[12] = Ratio of drug uptake in cerebellum to caudate of anesthetized rhesus monkey at 15 to 20 mCi pretreated with 0.125 mg/kg desipramine by microPET; format: ADME, organism-based, Macaca mulatta; parameters: dose 0.125 mg/kg; settings: in vivo; procedure, shortened: as §5
[13] = Ratio of drug uptake in cerebellum to caudate of awaken rhesus monkey at 15 to 20 mCi after by PET method; format: ADME, tissue-based, Macaca mulatta; settings: in vivo
Procedure, shortened: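 Awake rhesus monkeys imaged on a high-resolution research tomograph for 120 min after injection of the ¹¹C tracer. Images coregistered with composite MRI to define regions of interest. Highest cerebellum-to-caudate uptake ratio read from the time-activity curves.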

[14] = Ratio of drug uptake in midbrain to caudate of anesthetized rhesus monkey at 15 to 20 mCi pretreated with 0.125 mg/kg desipramine by microPET; format: ADME, organism-based, Macaca mulatta; parameters: dose 0.125 mg/kg; settings: in vivo; procedure, shortened: as §5
[15] = Ratio of drug uptake in midbrain to caudate of anesthetized rhesus monkey at 15 to 20 mCi after 85 mins postinjection by microPET; format: ADME, organism-based, Macaca mulatta; settings: in vivo; procedure, shortened: as §3
[16] = Ratio of drug uptake in thalamus to caudate of anesthetized rhesus monkey at 15 to 20 mCi after 85 mins postinjection by microPET; format: ADME, organism-based, Macaca mulatta; settings: in vivo; procedure, shortened: as §2
[17] = Ratio of drug uptake in thalamus to caudate of anesthetized rhesus monkey at 15 to 20 mCi pretreated with 0.125 mg/kg desipramine by microPET; format: ADME, organism-based, Macaca mulatta; parameters: dose 0.125 mg/kg; settings: in vivo; procedure, shortened: as §5
[18] = Ratio of drug uptake in thalamus to caudate of awaken rhesus monkey at 15 to 20 mCi after by PET method; format: ADME, Macaca mulatta; settings: in vivo; procedure, shortened: as §4

| SMILES | Ratio Ki (Homo sapiens [1]) | Ratio Ki (Homo sapiens [2]) | Ki [3] | Ki [4] | Ki [5] | logD [6] | Ratio [7] | Ratio [8] | Ratio [9] | Ratio [10] | Ratio [11] | Ratio [12] | Ratio [13] | Ratio [14] | Ratio [15] | Ratio [16] | Ratio [17] | Ratio [18] |
| --- | --- | --- | --- | --- | --- | --- | --- | --- | --- | --- | --- | --- | --- | --- | --- | --- | --- | --- |
| FCCCc1ccccc1O[C@@H](c1ccccc1)[C@@H]1CNCCO1 | 126 | > 2000 | 3.68 nM | 463 nM | > 6000 nM | 2.29 | – | – | – | – | – | – | – | – | – | – | – | – |
| Cc1ccccc1S[C@@H](c1ccccc1)[C@@H]1CNCCO1 | 49 | 917 | 0.3 nM | 14.8 nM | 275 nM | 2.47 | – | – | – | – | – | – | – | – | – | – | – | – |
| [11CH3]c1ccccc1S[C@@H](c1ccccc1)[C@@H]1CNCCO1 | – | – | – | – | – | – | 1.27 | 1.05 | 1 | 0.98 | 1 | 0.81 | 0.95 | 1.09 | 1.33 | 1.34 | 1.02 | 1.15 |

— ChEMBL document CHEMBL1139340, “Synthesis, radiosynthesis, and biological evaluation of carbon-11 and fluorine-18 labeled reboxetine analogues: potential positron emission tomography radioligands for in vivo imaging of the norepinephrine transporter” (J Med Chem, 2009)
